In one data set the test system is Hepatitis C virus. In words: Inhibition of HCV RNA replication in 2209-23 cells transfected with bicistronic HCV replicon. The class given is functional, Hepacivirus hominis. A digest of the protocol: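 Huh-7-derived 2209-23 cells stably carry a bicistronic genotype 1b HCV replicon with a renilla luciferase reporter. Replication is read as luciferase signal. EC50 is the concentration that reduces HCV replication by 50%.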

A short description of data set [1]: Cytotoxicity against in 2209-23 cells by WST assay. The class given is cell-based. The conditions noted are these: human. A digest of the protocol: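 Cell viability read by WST assay in 2209-23 replicon cells (Huh-7 derived, stably carrying a genotype 1b bicistronic HCV replicon). CC50 is the concentration that reduces cell viability by 50%.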
The nature of data set [2]: Inhibition of HCV NS5B570-Con1 RNA polymerase. Further details: species or system Hepacivirus hominis. A digest of the protocol: (§1)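 Recombinant HCV genotype 1b NS5B truncated at residue 570, from strain Con1 or strain BK. RNA synthesis was run primer-independently on HCV genome-derived cIRES RNA template. Read-out was incorporation of radiolabeled UMP into acid-insoluble RNA product.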

The nature of data set [3]: Inhibition of HCV NS5B570n-BK RNA polymerase. Further details: species or system Hepacivirus hominis. A digest of the protocol: as §1

The structures appear in SMILES notation. A value given as a limit tells only on which side of the number the result lay.

As to `C[C@H](NP(=O)(OC[C@@]1(N=[N+]=[N-])O[C@@H](n2ccc(=O)[nH]c2=O)[C@@H](O)[C@H]1O)Oc1cccc2ccccc12)C(=O)OCc1ccccc1` (some centres not stated) [listing 1 of 3 here], the EC50 in the data set on Hepatitis C virus stood at 0.39 µM.
The compound `CCC(C)OC(=O)[C@H](C)NP(=O)(OC[C@@]1(N=[N+]=[N-])O[C@@H](n2ccc(=O)[nH]c2=O)[C@@H](O)[C@H]1O)Oc1ccccc1` (some centres not stated) displayed a CC50 in data set [1] above 100 µM. In addition, the 50% effective concentration (EC50) in the data set with Hepatitis C virus (Hepatitis C virus) is 0.63 µM.
Take `CC(C)OC(=O)[C@H](C)NP(=O)(OC[C@@]1(N=[N+]=[N-])O[C@@H](n2ccc(=O)[nH]c2=O)[C@@H](O)[C@H]1O)Oc1ccccc1` (some centres not stated): in data set [1], the 50% cytotoxic concentration (CC50) is above 100 µM. For the same compound, the 50% effective concentration (EC50) in the data set on Hepatitis C virus (Hepatitis C virus) was found to be 0.77 µM.
The corresponding values for `CCOC(=O)[C@H](CCSC)NP(=O)(OC[C@@]1(N=[N+]=[N-])O[C@@H](n2ccc(=O)[nH]c2=O)[C@@H](O)[C@H]1O)Oc1ccccc1` (some centres not stated) are above 100 µM and 14 µM.
In data set [1], `CC(C)(NP(=O)(OC[C@@]1(N=[N+]=[N-])O[C@@H](n2ccc(=O)[nH]c2=O)[C@@H](O)[C@H]1O)Oc1ccccc1)C(=O)OCc1ccccc1` (some centres not stated) gave a CC50 above 100 µM. Also, it took 3.4 µM to reach a half-maximal effect in the data set with Hepatitis C virus (Hepatitis C virus) (EC50).
On to `C[C@H](NP(=O)(OC[C@@]1(N=[N+]=[N-])O[C@@H](n2ccc(=O)[nH]c2=O)[C@@H](O)[C@H]1O)Oc1cccc2ccccc12)C(=O)OCc1ccccc1` (some centres not stated) [listing 2 of 3 here], for which the concentration giving a half-maximal response (EC50) in the data set with Hepatitis C virus turned out to be 0.22 µM.
For the compound `C[C@H](NP(=O)(OC[C@@]1(N=[N+]=[N-])O[C@@H](n2ccc(=O)[nH]c2=O)[C@@H](O)[C@H]1O)Oc1ccccc1)C(=O)OCc1ccccc1` (some centres not stated), the cytotoxic concentration (CC50) in data set [1] is above 100 µM. The same compound yielded an EC50 in the data set on Hepatitis C virus (Hepatitis C virus) of 0.61 µM.
As for `C[C@H](NP(=O)(OC[C@@]1(N=[N+]=[N-])O[C@@H](n2ccc(=O)[nH]c2=O)[C@@H](O)[C@H]1O)Oc1cccc2ccccc12)C(=O)OCc1ccccc1` (some centres not stated) [listing 3 of 3 here], in data set [1], the CC50 was above 100 µM. The compound also displayed a concentration for a half-maximal effect (EC50) in the data set on Hepatitis C virus (Hepatitis C virus) of 0.43 µM.
`C[C@H](NP(=O)(OC[C@@]1(N=[N+]=[N-])O[C@@H](n2ccc(=O)[nH]c2=O)[C@@H](O)[C@H]1O)Oc1ccccc1)C(=O)OC(C)(C)C` (some centres not stated) came in with a cytotoxic concentration (CC50) in data set [1] above 100 µM. This compound had an EC50 with Hepatitis C virus (Hepatitis C virus) of 5.1 µM.
The matching figures for `C[C@@H](NP(=O)(OC[C@@]1(N=[N+]=[N-])O[C@@H](n2ccc(=O)[nH]c2=O)[C@@H](O)[C@H]1O)Oc1ccccc1)C(=O)OCc1ccccc1` (some centres not stated): above 100 µM and 1.2 µM.
In data set [1], `[N-]=[N+]=N[C@]1(COP(=O)(NC2(C(=O)OCc3ccccc3)CCCC2)Oc2ccccc2)O[C@@H](n2ccc(=O)[nH]c2=O)[C@@H](O)[C@H]1O` (some centres not stated) showed a CC50 above 100 µM. This compound returned an EC50 with Hepatitis C virus (Hepatitis C virus) below 100 µM.
In data set [1], `CCCCOC(=O)[C@H](C)NP(=O)(OC[C@@]1(N=[N+]=[N-])O[C@@H](n2ccc(=O)[nH]c2=O)[C@@H](O)[C@H]1O)Oc1ccccc1` (some centres not stated) returned a half-maximal cytotoxic concentration (CC50) above 100 µM. In the data set with Hepatitis C virus (Hepatitis C virus), this compound registered an EC50 of 1.2 µM.
In data set [1], `[N-]=[N+]=N[C@]1(COP(=O)(NCC(=O)OCc2ccccc2)Oc2ccccc2)O[C@@H](n2ccc(=O)[nH]c2=O)[C@@H](O)[C@H]1O` (some centres not stated) displayed a CC50 above 100 µM. This compound gave a concentration for a half-maximal effect (EC50) in the data set on Hepatitis C virus (Hepatitis C virus) of 1.6 µM.
In data set [1], `CCOC(=O)[C@@H]1CCCN1P(=O)(OC[C@@]1(N=[N+]=[N-])O[C@@H](n2ccc(=O)[nH]c2=O)[C@@H](O)[C@H]1O)Oc1ccccc1` (some centres not stated) had a cytotoxic concentration (CC50) above 100 µM. The 50% effective concentration (EC50) in the data set on Hepatitis C virus (Hepatitis C virus) was 6 µM.
`[N-]=[N+]=N[C@]1(CO)O[C@@H](n2ccc(=O)[nH]c2=O)[C@@H](O)[C@H]1O` registered a half-maximal cytotoxic concentration (CC50) in data set [1] above 100 µM. This compound also had a concentration giving a half-maximal response (EC50) with Hepatitis C virus (Hepatitis C virus) above 100 µM.
In turn, `CCOC(=O)[C@H](C)NP(=O)(OC[C@@]1(N=[N+]=[N-])O[C@@H](n2ccc(=O)[nH]c2=O)[C@@H](O)[C@H]1O)Oc1ccccc1` (some centres not stated) registered a CC50 in data set [1] above 100 µM. The compound further returned an EC50 in the data set with Hepatitis C virus (Hepatitis C virus) of 1.3 µM.
Compound `CCOC(=O)CCNP(=O)(OC[C@@]1(N=[N+]=[N-])O[C@@H](n2ccc(=O)[nH]c2=O)[C@@H](O)[C@H]1O)Oc1ccccc1` (some centres not stated) showed a CC50 in data set [1] above 100 µM. This compound also registered an EC50 in the data set on Hepatitis C virus (Hepatitis C virus) above 100 µM.
As to `CCOC(=O)[C@H](Cc1ccccc1)NP(=O)(OC[C@@]1(N=[N+]=[N-])O[C@@H](n2ccc(=O)[nH]c2=O)[C@@H](O)[C@H]1O)Oc1ccccc1` (some centres not stated), the CC50 in data set [1] was above 100 µM. The compound further gave an EC50 with Hepatitis C virus (Hepatitis C virus) of 1.37 µM.
For `CC(C)[C@H](NP(=O)(OC[C@@]1(N=[N+]=[N-])O[C@@H](n2ccc(=O)[nH]c2=O)[C@@H](O)[C@H]1O)Oc1ccccc1)C(=O)OCc1ccccc1` (some centres not stated), the 50% cytotoxic concentration (CC50) in data set [1] is above 100 µM. This compound yielded an EC50 in the data set with Hepatitis C virus (Hepatitis C virus) below 100 µM.
Take `CCOC(=O)C(C)(C)NP(=O)(OC[C@@]1(N=[N+]=[N-])O[C@@H](n2ccc(=O)[nH]c2=O)[C@@H](O)[C@H]1O)Oc1ccccc1` (some centres not stated): the 50% cytotoxic concentration (CC50) in data set [1] is above 100 µM. In the data set on Hepatitis C virus (Hepatitis C virus), it took 10.3 µM to reach a half-maximal effect (EC50).
`CCOC(=O)CN(C)P(=O)(OC[C@@]1(N=[N+]=[N-])O[C@@H](n2ccc(=O)[nH]c2=O)[C@@H](O)[C@H]1O)Oc1ccccc1` (some centres not stated) came in with a cytotoxic concentration (CC50) in data set [1] above 100 µM. The same compound came in with an EC50 in the data set on Hepatitis C virus (Hepatitis C virus) above 100 µM.
Compound `CCOC(=O)[C@H](CC(C)C)NP(=O)(OC[C@@]1(N=[N+]=[N-])O[C@@H](n2ccc(=O)[nH]c2=O)[C@@H](O)[C@H]1O)Oc1ccccc1` (some centres not stated) returned a 50% cytotoxic concentration (CC50) in data set [1] above 100 µM. This compound also showed an EC50 with Hepatitis C virus (Hepatitis C virus) of 2.3 µM.
The matching figures for `[N-]=[N+]=N[C@]1(COP(=O)(N[C@@H](Cc2ccccc2)C(=O)OCc2ccccc2)Oc2ccccc2)O[C@@H](n2ccc(=O)[nH]c2=O)[C@@H](O)[C@H]1O` (some centres not stated): above 100 µM and below 100 µM.
`[N-]=[N+]=N[C@]1(COP(=O)(O)OP(=O)(O)OP(=O)(O)O)O[C@@H](n2ccc(=O)[nH]c2=O)[C@@H](O)[C@H]1O`: the results for the IC50 in data set [2] and in data set [3] were 0.22 µM and 0.23 µM, respectively.
In the case of `CCOC(=O)C1(NP(=O)(OC[C@@]2(N=[N+]=[N-])O[C@@H](n3ccc(=O)[nH]c3=O)[C@@H](O)[C@H]2O)Oc2ccccc2)CCCC1` (some centres not stated), the CC50 in data set [1] was above 100 µM. This compound also displayed an EC50 in the data set with Hepatitis C virus (Hepatitis C virus) above 100 µM.
Consider `COC(=O)[C@H](C)NP(=O)(OC[C@@]1(N=[N+]=[N-])O[C@@H](n2ccc(=O)[nH]c2=O)[C@@H](O)[C@H]1O)Oc1ccccc1` (some centres not stated), for which the CC50 in data set [1] was above 100 µM. Further, the concentration for a half-maximal effect (EC50) with Hepatitis C virus (Hepatitis C virus) stood at 3.1 µM.
`[N-]=[N+]=N[C@]1(COP(=O)(O)OP(=O)(O)OP(=O)(O)O)O[C@@H](n2ccc(N)nc2=O)[C@@H](O)[C@H]1O`: the results for the concentration for half-maximal inhibition (IC50) in data set [2] and in data set [3] were 0.32 µM and 0.29 µM, respectively.

The EC50 is the midpoint of the concentration-response curve. A low value points to an effect from little substance. One may read the CC50 as the concentration giving 50% cytotoxicity. The low end stands for greater toxicity to the cells, the high end for lower toxicity to the cells. By IC50 is commonly meant the point on the concentration scale where inhibition reaches its midpoint. A high value points to lower potency.
